ChEMBL document CHEMBL1138925, “Design and synthesis of orally active pyrrolidin-2-one-based factor Xa inhibitors” (Bioorg Med Chem Lett, 2006)

Assays:
[1] = Lipophilicity, log D by CHI assay at pH 7.4; assay type: physicochemical; settings: buffer, read-out: Log D
[2] = Plasma clearance in Han Wistar rat at 1 mg/kg, iv and 2.5 mg/kg, po; assay type: ADME, organism-based
Method in brief: (§1)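 Male Han Wistar rats were given an intravenous bolus at a nominal 1 mg/kg, or oral gavage at a nominal 2.5 mg/kg.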

[3] = Volume of distribution in Han Wistar rat at 1 mg/kg, iv and 2.5 mg/kg, po; assay type: ADME, organism-based; settings: in vivo, read-out: Vss; method in brief: as §1
[4] = Half life in Han Wistar rat at 1 mg/kg, iv and 2.5 mg/kg, po; assay type: ADME, organism-based; settings: in vivo; method in brief: as §1
[5] = Volume of distribution in Beagle dog at 1 mg/kg, iv and 1 mg/kg, po; assay type: ADME, organism-based, Canis lupus familiaris; settings: in vivo, read-out: Vss
[6] = Plasma clearance in Beagle dog at 1 mg/kg, iv and 1 mg/kg, po; assay type: ADME, organism-based, Canis lupus familiaris
[7] = Oral bioavailability in Han Wistar rat at 1 mg/kg, iv and 2.5 mg/kg, po; assay type: ADME, organism-based; settings: in vivo; method in brief: as §1
[8] = Oral bioavailability in Beagle dog at 1 mg/kg, iv and 1 mg/kg, po; assay type: ADME, organism-based, Canis lupus familiaris; settings: in vivo
[9] = Half life in Beagle dog at 1 mg/kg, iv and 1 mg/kg, po; assay type: ADME, organism-based, Canis lupus familiaris; settings: in vivo

Row | Compound | chromatographic logD [1] | clearance [2] | Vd [3] | half-life [4] | Vd [5] | clearance [6] | bioavailability [7] | bioavailability [8] | half-life [9]
1 | C[C@@H](C(=O)N1CC2CCC1CC2)N1CC[C@H](NS(=O)(=O)c2ccc3cc(Cl)ccc3c2)C1=O | 2.94 |  |  |  |  |  |  |  | 
2 | C[C@@H](C(=O)N1CCOCC1)N1CC[C@H](N(CC(=O)O)S(=O)(=O)c2ccc3cc(Cl)ccc3c2)C1=O |  | 2.22 L/h/kg | 0.3 L/kg | 12 min |  |  |  |  | 
3 | C[C@@H](C(=O)N1CC2CNCC(C2)C1)N1CC[C@H](NS(=O)(=O)c2ccc3cc(Cl)ccc3c2)C1=O | 1.47 |  |  |  |  |  |  |  | 
4 | C[C@@H](C(=O)N1CCOCC1)N1CC[C@H](NS(=O)(=O)c2ccc3cc(Cl)ccc3c2)C1=O | 2.2 | 0.78 L/h/kg | 0.6 L/kg | 54 min | 0.44 L/kg | 0.162 L/h/kg | 85% | 100% | 126 min
5 | CCC(=O)CN([C@H]1CCN([C@@H](C)C(=O)N2CCOCC2)C1=O)S(=O)(=O)c1ccc2cc(Cl)ccc2c1 |  | 2.22 L/h/kg | 1.1 L/kg | 30 min |  |  |  |  | 

Next, values leading:

Row | chromatographic logD [1] | clearance [2] | Vd [3] | half-life [4] | Vd [5] | clearance [6] | bioavailability [7] | bioavailability [8] | half-life [9] | Compound
6 |  | 0.9 L/h/kg | 0.4 L/kg | 30 min |  |  |  |  |  | C[C@@H](C(=O)N1CCOCC1)N1CC[C@H](N(C)S(=O)(=O)c2ccc3cc(Cl)ccc3c2)C1=O
7 |  | 1.44 L/h/kg | 0.5 L/kg | 18 min |  |  |  |  |  | C[C@@H](C(=O)N1CCOCC1)N1CC[C@H](N(CC(N)=O)S(=O)(=O)c2ccc3cc(Cl)ccc3c2)C1=O
